The text below walks through data of ChEMBL document CHEMBL1955828, “Anti-mycobacterial activities of some cationic and anionic calix[4]arene derivatives” (Bioorg Med Chem, 2012).

In series [1] the test system is Mycobacterium tuberculosis. Put plainly: Antimycobacterial activity against Mycobacterium tuberculosis H37Rv after 6 days by MTT assay. Type of series: functional, organism-based. The conditions noted are these: 144 h. Put shortly: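 Twofold serial compound dilutions in Middlebrook 7H9 broth were inoculated with bacterial suspension in 7H9 (H37Rv, or INH-resistant MYC5165) and incubated 6 days. MTT (1 mg/mL) was then added, followed by 1 more day of incubation, solubilisation buffer, and OD read at 570 nm. MIC was the lowest concentration inhibiting growth relative to untreated bacilli, and IC50 was also determined.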
(Formazan colour is commonly taken as a measure of viable cells.)

The subject of series [2] is Mycobacterium tuberculosis. The experiment in a line: Antimycobacterial activity against Mycobacterium tuberculosis H37Rv at 1 uM after 6 days by MTT assay. Type of series: functional. The conditions noted are these: 144 h, read-out: GI.
Series [3] relates to Mycobacterium tuberculosis. Put plainly: Antimycobacterial activity against Mycobacterium tuberculosis H37Rv at 10 uM after 6 days by MTT assay. Type of series: functional. As to conditions: 144 h, read-out: GI.
The nature of series [4]: Cytotoxicity against human MRC5 cells by MTT assay. Type of series: cell-based.
For the next series, the system named is Escherichia coli. The experiment in a line: Antibacterial activity against Escherichia coli ATCC 25922 by microdilution method. Type of series: functional. (In broth dilution the organism is exposed to a series of concentrations in liquid medium.)
The next series concerns Pseudomonas aeruginosa. The experiment in a line: Antibacterial activity against Pseudomonas aeruginosa ATCC 27853 by microdilution method. Type of series: functional.
In another series the test system is Staphylococcus aureus. The experiment in a line: Antibacterial activity against Staphylococcus aureus ATCC 25923 by microdilution method. The format is functional.
In a further series the test system is Enterococcus faecalis. Put plainly: Antibacterial activity against Enterococcus faecalis ATCC 29212 by microdilution method. Type of series: functional.

≈ marks a conversion by molar mass, not a printed value.

In general, MIC refers to the least concentration at which growth counts as inhibited. In series [1], `Cc1csc(-c2nc(COc3c4cc(CC(=O)O)cc3Cc3cc(CC(=O)O)cc(c3O)Cc3cc(CC(=O)O)cc(c3OCc3csc(-c5nc(C)cs5)n3)Cc3cc(CC(=O)O)cc(c3O)C4)cs2)n1` showed a minimum inhibitory concentration (MIC) of over 50 µM.

In the case of `Cc1csc(-c2nc(COc3c4cc(CCN)cc3Cc3cc(CCN)cc(c3O)Cc3cc(CCN)cc(c3OCc3csc(-c5nc(C)cs5)n3)Cc3cc(CCN)cc(c3O)C4)cs2)n1`, in series [2], the inhibition of growth at 1 µM came to 25%. The inhibition of growth at 10 µM in series [3] came to 19%.

Regarding `O=P(O)(O)Cc1cc2c(O)c(c1)Cc1cc(CP(=O)(O)O)cc(c1O)Cc1cc(CP(=O)(O)O)cc(c1O)Cc1cc(CP(=O)(O)O)cc(c1O)C2`, in series [2], the inhibition of growth at 1 µM turned out to be 0%. The inhibition of growth at 10 µM in series [3] was 5%.

The IC50 is the midpoint of a concentration-inhibition curve. A high value points to lower potency. The term CC50 denotes the concentration giving 50% cytotoxicity. For `Cc1ccc(-c2ccc(COc3c4cc(CCNC(=N)N)cc3Cc3cc(CCNC(=N)N)cc(c3O)Cc3cc(CCNC(=N)N)cc(c3OCc3ccc(-c5ccc(C)cn5)nc3)Cc3cc(CCNC(=N)N)cc(c3O)C4)cn2)nc1.O=C(O)C(F)(F)F`, the inhibition of growth at 1 µM in series [2] came out at 62%. Also, the inhibition of growth at 10 µM in series [3] was 98%. This molecule also gave an IC50 in series [1] of 50 nM. The MIC in series [1] amounted to 0.8 µM; with Escherichia coli, 4 µg/mL; in the series with Pseudomonas aeruginosa it was 4 µg/mL; against Staphylococcus aureus it was 4 µg/mL; against Enterococcus faecalis it was 4 µg/mL. The molecule also returned a CC50 in series [4] of 128 µg/mL.

In the case of `CO[C@H]1/C=C/O[C@@]2(C)Oc3c(C)c(O)c4c(O)c(c(/C=N/N5CCN(C)CC5)c(O)c4c3C2=O)NC(=O)/C(C)=C\C=C\[C@H](C)[C@H](O)[C@@H](C)[C@@H](O)[C@@H](C)[C@H](OC(C)=O)[C@@H]1C` [RIFAMPIN], 0.24 µM (≈ 0.198 µg/mL) was the least that counted as inhibitory in series [1] (MIC).

For `Cc1cccc(-c2cccc(COc3c4cc(S(=O)(=O)O)cc3Cc3cc(S(=O)(=O)O)cc(c3O)Cc3cc(S(=O)(=O)O)cc(c3OCc3cccc(-c5cccc(C)n5)n3)Cc3cc(S(=O)(=O)O)cc(c3O)C4)n2)n1`, the MIC in series [1] was over 50 µM.

Consider `O=C(O)Cc1cc2c(O)c(c1)Cc1cc(CC(=O)O)cc(c1O)Cc1cc(CC(=O)O)cc(c1O)Cc1cc(CC(=O)O)cc(c1O)C2`, for which the inhibition of growth at 1 µM in series [2] came out at 0%. Besides, the inhibition of growth at 10 µM in series [3] worked out at 7%.

With `c1ccc(-c2ccccn2)nc1` [DIPYRIDYL], the MIC in series [1] was found to be 160 µM (≈ 25 µg/mL).

In series [1], `O=C(O)c1cn(C2CC2)c2cc(N3CCNCC3)c(F)cc2c1=O` [CIPROFLOXACIN] gave an MIC of 2.5 µM (≈ 0.828 µg/mL).

As for `Cc1ccnc(-c2cc(C)ccn2)c1`, in series [1], the lowest concentration to inhibit growth (MIC) was 136 µM (≈ 25 µg/mL). Against the preceding molecule, the MIC is about 54-fold higher.

On to `Cc1csc(-c2nc(COc3c4cc(S(=O)(=O)O)cc3Cc3cc(S(=O)(=O)O)cc(c3O)Cc3cc(S(=O)(=O)O)cc(c3OCc3csc(-c5nc(C)cs5)n3)Cc3cc(S(=O)(=O)O)cc(c3O)C4)cs2)n1`, for which the MIC in series [1] is over 50 µM.

With `Cc1cccc(-c2cccc(COc3c4cc(CCN)cc3Cc3cc(CCN)cc(c3O)Cc3cc(CCN)cc(c3OCc3cccc(-c5cccc(C)n5)n3)Cc3cc(CCN)cc(c3O)C4)n2)n1`, the inhibition of growth at 1 µM in series [2] came to 7%. Further, in series [3], the inhibition of growth at 10 µM was 0%.

In turn, `CCc1cc(C(N)=S)ccn1` [ETHIONAMIDE] displayed an MIC in series [1] of 9 µM (≈ 1.5 µg/mL).

Turning to `CC[C@@H](CO)NCCN[C@@H](CC)CO` [ETHAMBUTOL], the inhibition of growth at 10 µM in series [3] came to 65%. For the same molecule, in series [1], it took 9.8 µM (≈ 2 µg/mL) to inhibit growth (MIC).

In series [1], `Cc1cccc(-c2cccc(COc3c4cc(CP(=O)(O)O)cc3Cc3cc(CP(=O)(O)O)cc(c3O)Cc3cc(CP(=O)(O)O)cc(c3OCc3cccc(-c5cccc(C)n5)n3)Cc3cc(CP(=O)(O)O)cc(c3O)C4)n2)n1` displayed a 50% inhibitory concentration (IC50) of 12400 nM and an MIC of 50 µM (≈ 58.2 µg/mL).

With `Cc1csc(-c2nc(COc3c4cc(CCNC(=N)N)cc3Cc3cc(CCNC(=N)N)cc(c3O)Cc3cc(CCNC(=N)N)cc(c3OCc3csc(-c5nc(C)cs5)n3)Cc3cc(CCNC(=N)N)cc(c3O)C4)cs2)n1.O=C(O)C(F)(F)F`, the inhibition of growth at 1 µM in series [2] was 54%. Also, the inhibition of growth at 10 µM in series [3] worked out at 90%. Inhibition in series [1] was half-maximal at 400 nM (IC50). Moreover, the MIC in series [1] turned out to be 1.6 µM; in the series with Escherichia coli, 4 µg/mL; against Pseudomonas aeruginosa it was 4 µg/mL; with Staphylococcus aureus, 4 µg/mL; against Enterococcus faecalis it was 4 µg/mL. In addition, the CC50 in series [4] was 16 µg/mL.

As to `O=S(=O)(O)c1cc2c(O)c(c1)Cc1cc(S(=O)(=O)O)cc(c1O)Cc1cc(S(=O)(=O)O)cc(c1O)Cc1cc(S(=O)(=O)O)cc(c1O)C2`, the inhibition of growth at 1 µM in series [2] is 0%. The inhibition of growth at 10 µM in series [3] was 0%.

Turning to `Cc1cccc(-c2cccc(COc3c4cc(CCNC(=N)N)cc3Cc3cc(CCNC(=N)N)cc(c3O)Cc3cc(CCNC(=N)N)cc(c3OCc3cccc(-c5cccc(C)n5)n3)Cc3cc(CCNC(=N)N)cc(c3O)C4)n2)n1.O=C(O)C(F)(F)F`, the inhibition of growth at 1 µM in series [2] amounted to 7%. Besides, the inhibition of growth at 10 µM in series [3] was 10%. Also, the minimum inhibitory concentration (MIC) against Escherichia coli, in the series with Pseudomonas aeruginosa, against Staphylococcus aureus and in the series on Enterococcus faecalis was 4 µg/mL in each case.

For the molecule `Cc1cccc(-c2cccc(COc3c4cc(CC(=O)O)cc3Cc3cc(CC(=O)O)cc(c3O)Cc3cc(CC(=O)O)cc(c3OCc3cccc(-c5cccc(C)n5)n3)Cc3cc(CC(=O)O)cc(c3O)C4)n2)n1`, the MIC in series [1] is over 50 µM.

In the case of `N=C(N)NCCc1cc2c(O)c(c1)Cc1cc(CCNC(=N)N)cc(c1O)Cc1cc(CCNC(=N)N)cc(c1O)Cc1cc(CCNC(=N)N)cc(c1O)C2.O=C(O)C(F)(F)F`, the inhibition of growth at 1 µM in series [2] amounted to 73%. For the same molecule, the inhibition of growth at 10 µM in series [3] came out at 97%. In addition, the IC50 in series [1] is 250 nM. For the same molecule, the MIC turned out to be 0.8 µM in series [1]; 4 µg/mL in the series with Escherichia coli; 4 µg/mL in the series with Pseudomonas aeruginosa; 4 µg/mL against Staphylococcus aureus; 4 µg/mL against Enterococcus faecalis. In addition, the half-maximal cytotoxic concentration (CC50) in series [4] is 256 µg/mL.

In the case of `Cc1ccc(-c2ccc(COc3c4cc(CCN)cc3Cc3cc(CCN)cc(c3O)Cc3cc(CCN)cc(c3OCc3ccc(-c5ccc(C)cn5)nc3)Cc3cc(CCN)cc(c3O)C4)cn2)nc1`, in series [2], the inhibition of growth at 1 µM is 63%. Moreover, the inhibition of growth at 10 µM in series [3] stood at 81%. In series [1], this molecule came in with an IC50 of 200 nM and an MIC of 0.8 µM (≈ 0.769 µg/mL).

`NCCc1cc2c(O)c(c1)Cc1cc(CCN)cc(c1O)Cc1cc(CCN)cc(c1O)Cc1cc(CCN)cc(c1O)C2`: the inhibition of growth at 1 µM in series [2] is 27%. The inhibition of growth at 10 µM in series [3] was determined as 76%. In series [1], this molecule had a concentration for half-maximal inhibition (IC50) of 400 nM and an MIC of 3.2 µM (≈ 1.91 µg/mL).

Regarding `CN[C@@H]1[C@H](O[C@H]2[C@H](O[C@H]3[C@H](O)[C@@H](O)[C@H](N=C(N)N)[C@@H](O)[C@@H]3N=C(N)N)O[C@@H](C)[C@]2(O)C=O)O[C@@H](CO)[C@H](O)[C@H]1O` [STREPTOMYCIN], the MIC in series [1] worked out at 0.7 µM (≈ 0.407 µg/mL). This counts as sub-micromolar.

For `NNC(=O)c1ccncc1` [ISONIAZID], it took 0.6 µM (≈ 0.0823 µg/mL) to inhibit growth in series [1] (MIC).

As for `Cc1csc(-c2nc(COc3c4cc(CP(=O)(O)O)cc3Cc3cc(CP(=O)(O)O)cc(c3O)Cc3cc(CP(=O)(O)O)cc(c3OCc3csc(-c5nc(C)cs5)n3)Cc3cc(CP(=O)(O)O)cc(c3O)C4)cs2)n1`, the lowest concentration to inhibit growth in series [1] (MIC) was 50 µM (≈ 59.5 µg/mL).
